In one experiment the test system is C5aR1. The experiment in a line: G-protein coupling and βarr recruitment, C5aR1. The experiment is classed as cell-based. Particulars: Figure 7A.
The target in experiment [1] is C3aR with C-terminal SmBiT, in HEK-293 cells (human) (UniProt Q16581).
Experiment [2] has as its target T1, mouse C5a receptor 1, FLAG-tagged, expressed in Sf9 for cryo-EM (mouse, UniProt P30993 2-351, alkylated with iodoacetamide).
T1 sequence: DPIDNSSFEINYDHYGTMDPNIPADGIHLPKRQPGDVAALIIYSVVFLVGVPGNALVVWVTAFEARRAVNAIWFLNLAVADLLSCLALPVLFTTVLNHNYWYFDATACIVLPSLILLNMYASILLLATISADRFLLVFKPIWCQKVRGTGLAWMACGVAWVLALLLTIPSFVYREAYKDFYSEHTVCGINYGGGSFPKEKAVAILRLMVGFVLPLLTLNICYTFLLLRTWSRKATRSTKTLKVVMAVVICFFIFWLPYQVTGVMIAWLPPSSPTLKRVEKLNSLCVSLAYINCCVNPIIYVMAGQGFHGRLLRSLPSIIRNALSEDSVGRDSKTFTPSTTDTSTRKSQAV
Briefly: cryo-EM structure.

The target of experiment [3] is T2, human C5a receptor 1, FLAG-tagged, expressed in Sf9 for cryo-EM (human, UniProt P21730 2-350, alkylated with iodoacetamide).
T2 sequence: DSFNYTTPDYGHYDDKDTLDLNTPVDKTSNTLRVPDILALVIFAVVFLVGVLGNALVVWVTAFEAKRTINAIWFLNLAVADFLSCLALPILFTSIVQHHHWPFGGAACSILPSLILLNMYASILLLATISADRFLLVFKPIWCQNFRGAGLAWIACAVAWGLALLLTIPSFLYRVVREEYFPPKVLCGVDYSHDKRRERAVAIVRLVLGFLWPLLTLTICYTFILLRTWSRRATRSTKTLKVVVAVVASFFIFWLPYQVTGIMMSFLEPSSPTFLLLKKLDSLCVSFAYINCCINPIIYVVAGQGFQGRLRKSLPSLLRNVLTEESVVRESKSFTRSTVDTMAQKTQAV
The experiment in a line: cryo-EM structure.

Experiment [4] has as its target T3, mC5aR1 (Mus musculus, UniProt P30993).
T3 sequence (P30993 1-351): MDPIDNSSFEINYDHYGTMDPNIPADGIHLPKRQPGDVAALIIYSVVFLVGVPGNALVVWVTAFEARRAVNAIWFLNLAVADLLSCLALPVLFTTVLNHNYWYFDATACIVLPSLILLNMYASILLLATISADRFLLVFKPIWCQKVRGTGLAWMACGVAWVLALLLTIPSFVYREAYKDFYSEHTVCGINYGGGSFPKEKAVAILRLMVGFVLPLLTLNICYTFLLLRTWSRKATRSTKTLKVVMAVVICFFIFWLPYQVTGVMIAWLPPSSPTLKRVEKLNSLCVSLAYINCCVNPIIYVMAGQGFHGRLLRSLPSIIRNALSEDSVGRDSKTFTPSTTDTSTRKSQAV
The experiment in a line: NanoBiT βarr1/2 recruitment and endosomal trafficking, mC5aR1. The class given is cell-based. Particulars: Figures 1I-1P, C5a^pep compared with hC5aR1. A digest of the protocol: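 HEK-293 cells, PEI transfection (DNA:PEI 1:3). Recruitment used 1 μg mC5aR1-SmBiT (C-terminal) with 3.5 μg LgBiT-βarr1/2 (N-terminal). Trafficking used N-SmBiT-βarr1/2 with N-LgBiT-FYVE. After 16-18 h, cells went into HBSS, 0.01% BSA, 5 mM HEPES pH 7.4, 10 μM coelenterazine at 0.1 million/100 μL. Incubation 90 min 37 °C, then 30 min RT. Three basal luminescence reads, then serially diluted ligand.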

For a further experiment, the target named is T4, C3aR (Homo sapiens, UniProt Q16581).
T4 sequence (Q16581 1-482): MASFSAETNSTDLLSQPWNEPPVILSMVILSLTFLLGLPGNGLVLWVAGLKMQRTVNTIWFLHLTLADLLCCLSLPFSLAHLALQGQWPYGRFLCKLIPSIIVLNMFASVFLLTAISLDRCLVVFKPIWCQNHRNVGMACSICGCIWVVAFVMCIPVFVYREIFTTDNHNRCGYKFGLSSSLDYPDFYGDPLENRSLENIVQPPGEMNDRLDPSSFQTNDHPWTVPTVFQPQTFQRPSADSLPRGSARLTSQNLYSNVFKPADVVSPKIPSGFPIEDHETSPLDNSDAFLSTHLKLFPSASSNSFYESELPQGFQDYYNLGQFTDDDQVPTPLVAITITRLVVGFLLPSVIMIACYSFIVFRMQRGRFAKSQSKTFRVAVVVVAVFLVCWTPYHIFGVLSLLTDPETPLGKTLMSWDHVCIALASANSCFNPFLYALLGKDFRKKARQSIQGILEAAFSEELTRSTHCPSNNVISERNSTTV
Briefly: GloSensor-based cAMP assay. The experiment is classed as cell-based. Particulars: Figure 7A; only at moderately high concentration (i.e., 1 μM). (cAMP levels reflect the balance of adenylyl cyclase and phosphodiesterase activity.)

The target in experiment [5] is T3, mC5aR1. The experiment in a line: GloSensor-based cAMP assay. The experiment is classed as cell-based.

In the case of “C3a: complement anaphylatoxin, 77 amino acids, four-helix bundle; natural agonist of C3aR”, the “transducer-coupling response at C5aR1” value in the experiment on C5aR1 is recorded as “did not exhibit any measurable transducer-coupling response”.
As to “human complement anaphylatoxin C3a (from UniProt P01024 672-748) (ligand)”, the EC50 of βarr1/2 recruitment to C3aR (NanoBiT) in experiment [1] fell in the range of 10 to 20 nM.
Take “EP141, pentadecameric peptide derived from and modified based on the carboxyl terminus of C3a”: the Emax of βarr1/2 recruitment to C3aR (NanoBiT), relative to C3a in experiment [1] was 55 to 65 % of C3a.

B1: human complement anaphylatoxin C5a (ligand, UniProt P01031 678-751, looked up)
chain: TLQKKIEEIAAKYKHSVVKKCCYDGACVNNDETCEQRAARISLGPRCIKAFTECCVVASQLRANISHKDMQLGR
Turning to B1, the binding result in experiment [2] and in experiment [3] was “binds” throughout.

B2: C5a: complement anaphylatoxin, 74 amino acids, four-helix bundle; natural agonist of C5aR1 (protein)
chain: TLQKKIEEIAAKYKHSVVKKCCYDGACVNNDETCEQRAARISLGPRCIKAFTECCVVASQLRANISHKDMQLGR
modifications: left off: Trx, N-terminal, cleaved | His6, N-terminal, cleaved
As to B2, the “agonism, βarr recruitment and endosomal trafficking” value with mC5aR1 [4] is reported as “full agonism”. The “cross-reactivity with C3aR in G-protein-coupling assay” value with C3aR was “some cross-reactivity”. For the same molecule, the “potency at mC5aR1 compared with hC5aR1, cAMP response” value in the experiment with mC5aR1 [5] (Figures 1G and 1H) is listed as “slightly lower potency”. The “agonism, G-protein-mediated cAMP response” value in the experiment with mC5aR1 [5] (Figures 1G and 1H, mC5aR1) is recorded as “full agonists”. Further, the “difference between human and mouse C5aR1, G-protein coupling” value with mC5aR1 [5] (human vs mouse C5aR1) is “only a small difference”.

The record behind these values is article PMC7615941 (Cell, 2023).
